# Bioassay records (PubChem)
# ROMK primary = human ROMK K+ channel modulation, primary screen | P48048 | Tet-inducible ROMK, thallium flux fluorescence; actives lie on both sides | B-score at 10 µM | 130,000 compounds, 2% hits | AID 1918;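 active means signal ratio slope over the read window, or its plate-corrected B-score, at least 3 SD from the plate mean, either direction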;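 further: B-score of the F/F0 ratio slope over 7 to 12 s after thallium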
# Target sequence (P48048 whole entry, looked up): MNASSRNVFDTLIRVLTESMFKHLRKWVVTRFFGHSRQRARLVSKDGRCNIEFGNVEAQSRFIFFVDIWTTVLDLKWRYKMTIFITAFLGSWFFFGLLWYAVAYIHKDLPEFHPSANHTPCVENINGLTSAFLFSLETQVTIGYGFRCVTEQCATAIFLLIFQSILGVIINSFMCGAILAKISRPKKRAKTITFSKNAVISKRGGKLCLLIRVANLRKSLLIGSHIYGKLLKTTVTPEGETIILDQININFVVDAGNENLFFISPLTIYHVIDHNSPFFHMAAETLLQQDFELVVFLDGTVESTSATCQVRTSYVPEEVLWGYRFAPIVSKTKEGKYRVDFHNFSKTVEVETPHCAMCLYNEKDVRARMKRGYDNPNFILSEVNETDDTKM
# MT stabilize HCS = microtubule stabilizers in HeLa cells | HeLa tubulin immunostaining HCS, 24 h; share of cells brighter than vehicle mean+2SD | % tubulin-high responders, % at 10 µM | AID 2205 | 200,000 compounds, 0.83% hits;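 active means plate Z-score above 3 for both tubulin-high and condensed-nucleus cell shares, with cell loss under 80%, at 10 µM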;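 further: anti alpha tubulin signal scored within the nucleus-defined area of each cell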
# bCat nuc transl = modulators of beta-catenin nuclear translocation; AID 1665; nuclear translocation activity, % at 5 µM; HeLa beta-catenin nuclear translocation, immunofluorescence imaging; 190,000 compounds, 0.3% hits;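 active means nuclear translocation activity above 50% at 5 µM, with a well cell count of 50 or more; inconclusive means wells under 50 cells across six images, flagged as toxic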;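 further: per-cell ratio of nuclear to cytoplasmic median beta-catenin stain intensity; plate controls were DMSO negative control for no effect and GSK-3 inhibitor IX positive control for full effect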
#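 Signal – beta-catenin immunofluorescence imaging with DAPI · Test system – human HeLa cell line · Dosing – 5 µM primary single dose, 0.1% DMSO, 0.02–20 µM confirmation series · Measure – % activation, nuclear-to-cytoplasmic median beta-catenin signal ratio per cell · Incubation – 24 h compound exposure at 37°C, 5% CO2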
# ROMK hit retest = confirmation of human ROMK potassium channel modulators | ROMK thallium flux, fluorescence ratio; hits give low values | AID 1917 | 3,000 compounds, 54% hits | normalized thallium flux (F/F0 slope) at 10 µM | shares compounds with ROMK primary;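 active means Flux at 10 µM at least 3 SD below or above vehicle control mean in one or both replicates; inconclusive means no clear call, values can overlap the other calls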
# An asterisk follows results filed as active; ? = inconclusive; · = no result shown. Most compounds without a hit are left out; they make up all but 1.9% or so of the library.
SMILES,ROMK primary,MT stabilize HCS,bCat nuc transl,ROMK hit retest
COc1ccc(-c2[nH]c(-c3ccc(C)cc3)nc2SCC(=O)Nc2nccs2)cc1,·,4,0,·
CCN(CC)c1ccc(/C=C(/C#N)c2nc3ccc(C)cc3[nH]2)c(OC(C)C)c1,·,2,0,·
O=C(CCn1c2c(c3ccccc31)CCCC2)NNC(=O)c1ccc([N+](=O)[O-])cc1,·,6,-1,0.048*
ClC(Cl)(c1nnnn1-c1ccccc1)c1nnnn1-c1ccccc1,-2.8*,3,2,0.06*
Cc1ccc(-c2nn3c(C)nnc3s2)cc1NCc1c(F)cccc1Cl,·,12,19,0.075
NC(=O)c1ccc(OCC(F)(F)F)nc1,·,·,0,·
O=C(N/N=C/c1cccnc1)c1cc(-c2cccs2)nc2ccccc12,0.083,8,·,·
CCOC(=O)Cc1csc(NC(=O)CSc2ncnc3c2cnn3-c2ccccc2Cl)n1,·,4,5,0.054*
COc1ccc(OCC(O)CN2CCN(c3ccc(Cl)cc3)CC2)cc1 (configuration not stated),·,·,-1,·
c1ccc2[nH]c3cc4ncnc4cc3nc2c1,·,3,·,·
CCCn1c(C)cc(C(=O)COc2ccc(-c3nnco3)cc2)c1C,-1.5,4,-1,·
COc1ccc(NC(=O)c2c(NC(=O)CCC(=O)O)sc(-c3ccccc3)c2C)cc1,·,3,1,0.08
COc1ccc2c(c1)Cc1sc(NC(=O)c3cccs3)nc1-2,-4.1*,3,-1,0.076
O=S(=O)(c1cc(Cl)ccc1Cl)N1CC2CCCN2c2ccc(C(F)(F)F)cc21 (configuration not stated),·,3,·,·
O=S(=O)(N1CCCCC1)N1CCN(CC(O)COc2ccc3cc(Br)ccc3c2)CC1 (configuration not stated),-0.24,5,·,·
CC(C)C(NC(=O)OCc1ccccc1)C(=O)NCc1ccc(C(=O)O)cc1 (configuration not stated),-0.57,5,-2,·
CC(=O)NC1C(=O)N=C(SCC(=O)Nc2cccc(Cl)c2)NC1=O (configuration not stated),1.2,3,0,·
Cc1cccn2c(=O)c(C=O)c(N3CCCCCC3)nc12,2.1*,2,3,0.074
CC(=O)CSc1nnc2c3ccccc3nc(C(C)(C)C)n12,·,2,0,·
O/N=C1\CCCc2oc3c(c21)CCCC3,·,2,·,0.064*
CN(C(=O)Nc1cccc(C(F)(F)F)c1)C1CCCCC1,·,·,-2,·
CCOc1ccc(C2C=C(c3ccccc3)Nc3ncnn32)cc1 (configuration not stated),-2.7*,5,-2,·
CNC(=S)NNC(=O)c1ccccc1F,0.2,3,1,·
CN(C)S(=O)(=O)c1ccc(Cl)c(NC(=O)c2ccncc2)c1,1.2,4,-1,·
O=C1NC(=Nc2ccc3ccccc3c2)S/C1=C/c1ccco1,2.6*,1,-1,0.074
SMILES,ROMK primary,MT stabilize HCS,bCat nuc transl,ROMK hit retest
CCC(NC(=O)N(Cc1ccccc1)Cc1ccc2c(c1)OCO2)(C(F)(F)F)C(F)(F)F,·,3,-4,0.077
CCCCOc1c(Br)cc(/C=N/O)cc1OCC,-0.86,2,-2,·
COc1ccc(NS(=O)(=O)c2cc(S(C)(=O)=O)ccc2C)cc1,-0.073,4,1,·
Fc1ccc(-c2csc(=S)[nH]2)cc1,1.8,2,1,·
O=C(CCC1CCCC1)N1CCN(C(=O)c2cccnc2)CC1,0.49,5,1,·
O=c1c2ccccc2nnn1COc1ccc(Cl)cc1Br,-0.64,3,-2,·
Cc1cccc(NC(=O)CSc2nnc(CSc3nc(C)cc(C)n3)o2)c1,·,4,-1,·
O=C(c1cccc([N+](=O)[O-])c1)c1ccccn1,·,·,0,?
O=c1c2ccccc2nc(-c2ccccc2Cl)n1O,2.8*,2,-1,0.071
CCOC(=O)c1c(NC(=O)C[n+]2ccc(Cc3ccccc3)cc2)sc(C)c1C,-3.8*,2,-2,0.061*
CC(C)(C)C(=O)NC(=S)NNC(=O)c1ccc(Cl)cc1Cl,-0.53,3,-2,·
O=C(N/N=C/c1cccs1)c1cc(-c2ccc3ccccc3c2)n[nH]1,·,7,0,·
Cc1cccc(C)c1NC(=O)NCc1ccco1,·,·,0,·
COc1ccc(N2CCN(c3c(S(=O)(=O)c4ccccc4)cnc4ccc(OC)cc34)CC2)cc1,·,7,-1,?
CCOc1cc(/C=C(\C#N)c2[nH]nc(N)c2C#N)ccc1O,4.8*,2,·,0.088
C=C(C)C(=O)OC1(C(F)(F)F)Oc2cc(C)ccc2NC1=O (configuration not stated),·,3,-4,·
O=C1C2C(C(=O)N1/N=C/c1ccc(N3CCCCC3)o1)C1C=CC2C12CC2 (configuration not stated),0,3,-1,·
O=C(c1ccc(CNc2c(N3CCCC3)c(=O)c2=O)cc1)N1CCN(C2CCCCC2)CC1,3.7*,3,-1,0.085
Cc1ccc(-n2ncc3c(NCc4cccnc4)ncnc32)c(C)c1,-0.21,3,4,0.066*
Cc1cc(Cl)ccc1NC(=S)NCC(C)C,0.26,4,-1,·
N=c1n(CCN2CCCCC2)c2ccccc2n1CC(O)COc1ccccc1 (configuration not stated),·,3,-1,·
O=C(O)c1ccc(OCCOc2ccccc2)cc1,·,·,0,·
Fc1ccccc1Sc1ccccc1CNC1=NCCN1,-0.79,3,·,·
CC(C)n1c(SCC(=O)Nc2ccccc2N2CCOCC2)nc2c1c(=O)n(C)c(=O)n2C,·,3,-2,·
CCCN1C2CCCC1CC(NC(=O)Nc1cccc(C(C)=O)c1)C2 (configuration not stated),·,1,1,·
SMILES,ROMK primary,MT stabilize HCS,bCat nuc transl,ROMK hit retest
COCCCN=C1NN=C(c2cc(C)n(Cc3ccco3)c2C)CS1,1.3*,14*,·,0.074
CCOC(=O)C1(CCOc2ccccc2)CCN(Cc2cccn2-c2ncccn2)CC1,-3.7*,3,0,?
CCOC(=O)c1c(C)[nH]c(C(=O)COC(=O)c2ccc(O)cc2O)c1C,·,·,1,0.078
O=C(NNC(=O)c1c(F)cccc1F)c1ccccc1-n1cccc1,0.6,4,-3,·
CCOc1ccc(CC(=O)NNC(=S)NCCc2ccccc2)cc1,-0.015,4,-1,·
Cc1cc(C(C)(C)C)oc1C(=O)N(CC(=O)NC1CCCC1)Cc1ccccc1Cl,·,2,0,0.054*
Cc1cc(NC(=O)c2cccc(Oc3ccccc3)c2)n[nH]1,0.16,7,0,·
O=C(CNc1ccccc1)NN=C1CCCC1,0.6,2,0,·
CCCCc1n(CC(=O)c2ccc(Cl)cc2)c2ccccc2[n+]1C,1.3,3,-1,·
